# Data taken from PubChem BioAssay AID504382 (The Scripps Research Institute Molecular Screening Center, 2011).
# Hit rate of the full screen: of about 2,500 compounds, about 460 (18%) were called active.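 Rule for the calls: active = mean activation above a cutoff of low control average plus 3 SD from the earlier screen (cut at about 12% in these data); inactive = the rest.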 A selection follows.
# Test: compound fluorescence interference without thin filaments, confirmation, artefact control for cardiac RTF calcium sensitizer project, biochemical (AID 504382)
# Settings: IANBD fluorescence interference counterscreen, buffer, EC20 Ca2+; at 7.2 µM; active compounds read high; scaled: EC20 calcium 0, EC100 calcium 100
# Summary of the method: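 Technique: fluorescence, 480/540 nm / Medium: MOPS-based buffer with KCl, MgCl2, EGTA, NTA, DTT, pH 7.2 / Probe or stimulus: calcium at EC20 level, 0.472 mM final / Repeats: triplicate wells per compound / Times: 15 min compound exposure at 25 °C / Measure: compound fluorescence interference relative to control well signal range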
row,Structure (SMILES),fluorescence artifact activation
1,COC(=O)[C@H](C)NC(=O)c1cc2c(cn1)[nH]c1ccccc12,0.32% (inactive)
2,Cc1ccc(/C=C/c2ccc(N(C)C)cc2)[n+](C)c1,1.46% (inactive)
3,NS(=O)(=O)c1cccc(NC(=O)CCc2ccc(S(=O)(=O)N3CCOCC3)cc2)c1,31.3% (active)
4,Cc1cc(C)c(/C=C2\C(=O)Nc3ccccc32)[nH]1,4.55% (inactive)
5,CCCN1C=CC(=CC=C(C#N)C#N)C=C1,4.48% (inactive)
6,CCN1C(=S)N[C@@H](CCc2ccccc2)[C@H](C(=O)OC)[C@H]1C,20.1% (active)
7,O=c1[nH]ncc2c3ccccc3n(Cc3cccc(Cl)c3)c12,-0.06% (inactive)
8,O=C(CN1CCc2ccccc2C1)Nc1cc(S(=O)(=O)N2CCOCC2)ccc1N1CCOCC1,0.07% (inactive)
9,CC1CC(C)CN(C(=O)COC(=O)CCc2nc3ccccc3c(=O)[nH]2)C1 (stereo not drawn),-0.03% (inactive)
10,CCCCOc1ccc(C2OC34CCCCC3C(C#N)(C#N)C2(C#N)C(=N)O4)cc1 (stereo not drawn),0.1% (inactive)
11,CN1CCC/C1=C/C=C1\SC(=S)NC1=O,0.02% (inactive)
12,COc1ccc(/C=C2\SC(c3ccc(C)cc3)=NC2=O)cc1OC,0.1% (inactive)
13,O=C(COC(=O)c1cc(-c2cccc3ccccc23)nc2ccccc12)NC1CCS(=O)(=O)C1 (stereo not drawn),0.37% (inactive)
14,Cc1cc(C(=O)NNC(=S)Nc2ccccc2C)cs1,1.65% (inactive)
15,O=c1c(/C=N/Nc2ccccc2)c(Sc2nnnn2-c2ccccc2)nc2ccccn12,-0.06% (inactive)
16,C=CCn1c(=O)c(C(=O)NCCNCC)c(O)c2ccccc21,0.84% (inactive)
17,COc1ccc(N/C=C2\C(=O)CCc3c2oc2cc(Cl)c(O)c(Cl)c32)cc1,12.7% (active)
18,CN(C(=O)C1CCC1C(=O)O)c1nc(-c2ccc(Cl)s2)cs1 (stereo not drawn),21.3% (active)
19,Cc1ccc(NC(=O)O/N=C/c2ccc(F)cc2)cc1,0.14% (inactive)
20,COC(=O)CCC(=O)OC1(C)C(=O)C=C2C=C(C3CC3)N(c3cccc(C#N)c3)C=C2C1=O (stereo not drawn),-0.02% (inactive)
21,c1ccc(CCC2=NCCn3cccc32)cc1,4.53% (inactive)
22,Cc1ccc(N2C(=O)C3C(C(=O)c4ccccc4)=NN(c4ccccc4)C3C2=O)cc1 (stereo not drawn),5.76% (inactive)

row,Structure (SMILES),fluorescence artifact activation
1,O=c1c2ccccc2nc2n1CCCN2,2.97% (inactive)
2,Cc1ccccc1Nc1nnc(SCC(=O)c2cc3ccccc3o2)s1,-0.07% (inactive)
3,COc1cccc2c1C(=O)c1c(O)c3c(c(O)c1C2=O)C[C@@](O)(C(=O)CO)C[C@@H]3OC1CC(N)C(O)C(C)O1 (stereo partly drawn),0.06% (inactive)
4,CC(C)CNC(=S)NC(=O)c1ccccc1Cl,32.2% (active)
5,CCC(=O)Nc1nc2c(c(=O)[nH]1)CCCC2,0.02% (inactive)
6,CCOc1ccc(C2OC34CCCCC3C(C#N)(C#N)C2(C#N)C(=N)O4)cc1OC (stereo not drawn),0.1% (inactive)
7,CC1(C)CC(=O)C2=C(C1)OC(N)=C(C#N)C21CCN(Cc2ccccc2)CC1,0.25% (inactive)
8,CCc1cc[n+](-c2nc3ccccc3nc2[N-]S(=O)(=O)c2ccc(Br)s2)cc1,-0.02% (inactive)
9,CCOC(=O)Cc1csc(NC(=O)c2sc3nc4cc(C)ccc4cc3c2N)n1,19% (active)
10,CCCCC1OC23CCCCC2C(C#N)(C(=N)O3)C1(C#N)C#N (stereo not drawn),-0.04% (inactive)
11,CCN(CC)c1ccc2c(c1)OC(N)=C(C#N)C2c1cccnc1 (stereo not drawn),2.43% (inactive)
12,CC(=O)OCC[N+](C)(C)C,13.6% (active)
13,CCCn1c(N2CCN(CC(=O)c3c[nH]c4ccccc34)CC2)nc2c1c(=O)[nH]c(=O)n2C,0.12% (inactive)
14,Oc1[nH]c2ccccc2c1N=Nc1ccccc1,11.6% (inactive)
15,O=C(COc1ccccc1)NC(=S)Nc1cccc(NC(=O)c2ccccc2Cl)c1,0.01% (inactive)
16,O=C(NCC(=O)N(CC1CCCO1)C1(C(=O)NC2CCCCC2)CCCCC1)c1ccccc1 (stereo not drawn),-0.09% (inactive)
17,COc1ccc(C2C(C#N)=C(N)SC(N)=C2C#N)cc1OC,0.15% (inactive)
18,COc1cc(/C=C(/C#N)C(=O)NCCCc2ccccc2)ccc1OCC(=O)O,0.24% (inactive)
19,Cc1cc(=O)n2nc(N3CCCC3C(=O)Nc3ccc(C(C)C)cc3)sc2n1 (stereo not drawn),166% (active)
20,CCOc1cccc2c1OC(c1cc(OC)c(OC)c(OC)c1)N1N=C(c3ccc(C)o3)CC21 (stereo not drawn),0.15% (inactive)
21,CCC(CC)c1nnc(NC(=O)/C=C/c2ccco2)s1,0.09% (inactive)
22,CCc1ccccc1NC(=S)NCc1cccn1C,-0.01% (inactive)

row,Structure (SMILES),fluorescence artifact activation
1,C=C1CCN([C@@H](Cc2ccccc2)C(=O)O)S(=O)(=O)c2ccccc21,4.75% (inactive)
2,S=C1NC2=C(CCC/C2=C\c2ccccc2)C(c2ccccc2)N1 (stereo not drawn),0.06% (inactive)
3,CC(=O)c1ccc2c(c1)c(C#N)c1ccccc1[n+]2[O-],57.1% (active)
4,CN(C)/C=C1\SC(=S)N(c2ccc(Br)cc2)C1=O,43.8% (active)
5,O=C(O)c1cc(Cl)ccc1-c1ccc(/C=C/c2cc(C(F)(F)F)[nH]c(=O)n2)o1,21.8% (active)
6,CCC(C)(C)NC(=O)C(c1ccc(F)cc1)N(Cc1ccco1)C(=O)c1cnccn1 (stereo not drawn),18.7% (active)
7,O=C(C[n+]1cccc2ccccc21)c1ccccc1,0.14% (inactive)
8,O=S(=O)(/N=C(/Nc1nc2ccccc2s1)c1ccccc1)c1ccc(F)cc1,0.13% (inactive)
9,COC(=O)Cn1c(C)c(/C=C/c2cc[n+](C)cc2)c2ccccc21,0.1% (inactive)
10,Cc1ccc(S(=O)(=O)c2cc(C#N)c(=O)[nH]c2N)cc1,6.68% (inactive)
11,O=C1c2ccccc2-c2onc3ccc(N4CCCC4)c1c23,0.15% (inactive)
12,CCOC(=O)c1c(C)[nH]c(C2=NNC(=NC(C)COC)SC2)c1C (stereo not drawn),22% (active)
13,O=C1N(c2cccc(Cl)c2)C(c2ccccc2)N2CCCN12 (stereo not drawn),-0.04% (inactive)
14,O=C(c1ccc(F)cc1)N1CCN=C1c1ccccc1,0.24% (inactive)
15,CC1CCCCN1C(=O)Cn1nnc(-c2cccnc2)n1 (stereo not drawn),1.03% (inactive)
16,O=C(NCc1ccco1)C1CCC(N2C(=O)C3C4CCC(C4)C3C2=O)CC1 (stereo not drawn),0.07% (inactive)
17,CC(C)(C)OC(=O)[C@H](Cc1ccccc1)NC(=O)c1nc[nH]c1C(=O)NCc1ccccc1,4.14% (inactive)
18,O=C(NC(=S)NCC1CCCO1)C(c1ccccc1)c1ccccc1 (stereo not drawn),0.17% (inactive)
19,CCC(=O)Nc1ccc2c(c1)nc(CCN1CCN(C)CC1)n2C,20.2% (active)
20,CC(=O)c1cc(NC(=O)c2ccccc2)c(=O)oc1/C=C/N(C)C,0.09% (inactive)
21,COc1ccc(C2=NS(=O)(=O)N(C)C(C(=O)NC3CCCC3)=C2)cc1,-0.02% (inactive)
22,CN(C)CCCN1C(=O)c2cccc3c([N+](=O)[O-])ccc(c23)C1=O,14.2% (active)

row,Structure (SMILES),fluorescence artifact activation
1,COc1ccc(-c2nnc(-c3cccnc3)o2)cc1,15.1% (active)
2,CCOCCn1c(CN2CCN(CC)CC2)nc2c1c(=O)n(C)c(=O)n2C,21.1% (active)
3,COC(=O)c1c(NC(=O)c2ccnn2C)sc(C)c1C,0.09% (inactive)
4,Cc1cc(N2C(=O)C(O)=C(C(=O)c3cccs3)C2c2ccc(F)cc2)no1 (stereo not drawn),7.29% (inactive)
5,CCC(CC)NC(=O)Nc1ccccc1C,0.09% (inactive)
6,Cn1c(/C(C#N)=C(\O)CN2CCN(Cc3ccccc3)CC2)nc2ccccc21,-0.07% (inactive)
7,Cc1ccc[n+](-c2nc3ccccc3nc2[N-]S(=O)(=O)c2ccccc2)c1,17.5% (active)
8,O=C(c1ccccc1)c1ccccc1C(=O)c1ccccc1,0.23% (inactive)
9,O=c1ccc2cc3c4c(c2o1)CCCN4CCC3,9.87% (inactive)
10,CCN(CC)c1ccc2cc(C(C)=O)c(=O)oc2c1,0.03% (inactive)
11,FC(F)(F)c1ccc(-c2nc(=S)[nH][nH]2)cc1,-0.01% (inactive)
12,O=C(O)c1ccccc1-c1ccc(/C=C2\SC(=O)N(c3ccccc3)C2=O)o1,0.06% (inactive)
13,Cc1ccc(NC(=O)COC(=O)c2csc3c2CCC(C)C3)cc1S(=O)(=O)N1CCCCC1 (stereo not drawn),1.08% (inactive)
14,CCOC(=O)/C(=C/C=C1\Sc2cc(C)c(C)cc2N1CC)C(C)=O,0.02% (inactive)
15,Nc1ccc(S(N)(=O)=O)cc1N,196% (active)
16,CCOC(=O)C(C#N)C(c1cccnc1)c1c(C)[nH][nH]c1=O (stereo not drawn),0.03% (inactive)
17,CCCCNC(=O)Nc1nnc(-c2ccccc2)o1,0.13% (inactive)
18,CN(C)c1ccc(/C=C/C(=O)c2ccccc2O)cc1,0% (inactive)
19,CC1(C)C([N+](=O)[O-])C(c2ccc(F)cc2)NC(c2ccc(F)cc2)C1[N+](=O)[O-] (stereo not drawn),-0.04% (inactive)
20,CCOC(=O)c1ccc(N2C(=O)C3C(C2=O)C(C(=O)c2ccc(Cl)cc2)N2CCCC32)cc1 (stereo not drawn),1.5% (inactive)
21,COc1ccc2[nH]c(C(=O)N3CCC(Cc4ccccc4)CC3)cc2c1,0.13% (inactive)
22,Cc1ccc[n+](-c2nc([O-])sc2C=O)c1,9.59% (inactive)
